Source: ChEMBL document CHEMBL1156240, “Papyriferic acid derivatives as reversal agents of multidrug resistance in cancer cells” (Bioorg Med Chem, 2010)

Legend:
[1] = Cytotoxicity against human multidrug-resistant KB-C2 cells after 48 hrs by MTT assay; assay type: functional, cell-based; conditions: KB-C2, 48 h
How it was run: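 Seeded 5 × 10³ cells/well, preincubated 24 h, then compounds at 2, 10, 50, 100 µg/mL in medium (0.5% DMSO final) for 48 h. MTT 0.5 mg/mL for 4 h, formazan dissolved in DMSO, OD 540 nm; IC50 relative to vehicle controls.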

KB = experiment: Cytotoxicity against human KB cells after 48 hrs by MTT assay; assay type: functional, cell-based

SMILES	IC50 [1] [µM]	IC50 (KB) [µM]
CC(=O)O[C@@H]1C[C@@H]2[C@@]3(C)CC[C@@H](OC(=O)CC(=O)NCc4ccccc4)C(C)(C)[C@@H]3CC[C@@]2(C)[C@]2(C)CC[C@H]([C@]3(C)CC[C@H](C(C)(C)O)O3)[C@@H]12	33.2	31.9
CCCCCCCCOC(=O)CC(=O)O[C@@H]1CC[C@]2(C)[C@H]3CC[C@@H]4[C@@H]([C@]5(C)CC[C@H](C(C)(C)O)O5)CC[C@@]4(C)[C@]3(C)CC[C@H]2C1(C)C	> 100	> 100
CC(=O)O[C@@H]1C[C@@H]2[C@@]3(C)CC[C@@H](OC(=O)CC(=O)OC(C)C)C(C)(C)[C@@H]3CC[C@@]2(C)[C@]2(C)CC[C@H]([C@]3(C)CC[C@H](C(C)(C)O)O3)[C@@H]12	> 100	74.6
CCCOC(=O)CC(=O)O[C@@H]1CC[C@]2(C)[C@H]3CC[C@@H]4[C@@H]([C@]5(C)CC[C@H](C(C)(C)O)O5)CC[C@@]4(C)[C@]3(C)CC[C@H]2C1(C)C	> 100	60.3
COc1ccc(OC)c(NC(=O)CC(=O)O[C@@H]2CC[C@]3(C)[C@H]4C[C@@H](OC(C)=O)[C@@H]5[C@@H]([C@]6(C)CC[C@H](C(C)(C)OC(=O)C(=O)Nc7cc(OC)ccc7OC)O6)CC[C@@]5(C)[C@]4(C)CC[C@H]3C2(C)C)c1	> 100	> 100
COc1cccc2c1C(=O)c1c(O)c3c(c(O)c1C2=O)C[C@@](O)(C(C)=O)C[C@@H]3O[C@H]1C[C@H](N)[C@H](O)[C@H](C)O1 [DAUNORUBICIN]	16.2	0.64
C=CCOC(=O)CC(=O)O[C@@H]1CC[C@]2(C)[C@H]3C[C@@H](OC(C)=O)[C@@H]4[C@@H]([C@]5(C)CC[C@H](C(C)(C)O)O5)CC[C@@]4(C)[C@]3(C)CC[C@H]2C1(C)C	48.3	34.8
CCCCCOC(=O)CC(=O)O[C@@H]1CC[C@]2(C)[C@H]3C[C@@H](OC(C)=O)[C@@H]4[C@@H]([C@]5(C)CC[C@H](C(C)(C)O)O5)CC[C@@]4(C)[C@]3(C)CC[C@H]2C1(C)C	> 100	45.4
CCCCCCCCOC(=O)CC(=O)O[C@@H]1CC[C@]2(C)[C@H]3C[C@@H](OC(C)=O)[C@@H]4[C@@H]([C@]5(C)CC[C@H](C(C)(C)O)O5)CC[C@@]4(C)[C@]3(C)CC[C@H]2C1(C)C	> 100	> 100
CCCCCCCOC(=O)CC(=O)O[C@@H]1CC[C@]2(C)[C@H]3C[C@@H](OC(C)=O)[C@@H]4[C@@H]([C@]5(C)CC[C@H](C(C)(C)O)O5)CC[C@@]4(C)[C@]3(C)CC[C@H]2C1(C)C	> 100	> 100
CCCCOC(=O)CC(=O)O[C@@H]1CC[C@]2(C)[C@H]3C[C@@H](OC(C)=O)[C@@H]4[C@@H]([C@]5(C)CC[C@H](C(C)(C)O)O5)CC[C@@]4(C)[C@]3(C)CC[C@H]2C1(C)C	> 100	40.8
CC(=O)O[C@@H]1C[C@@H]2[C@@]3(C)CC[C@@H](OC(=O)CC(=O)NCc4ccccc4)C(C)(C)[C@@H]3CC[C@@]2(C)[C@]2(C)CC[C@H]([C@]3(C)CC[C@H](C(C)(C)OC(=O)C(=O)NCc4ccccc4)O3)[C@@H]12	> 100	> 100
CCOC(=O)CC(=O)O[C@@H]1CC[C@]2(C)[C@H]3C[C@@H](OC(C)=O)[C@@H]4[C@@H]([C@]5(C)CC[C@H](C(C)(C)O)O5)CC[C@@]4(C)[C@]3(C)CC[C@H]2C1(C)C	64.3	39.1
CC(=O)O[C@@H]1C[C@@H]2[C@@]3(C)CC[C@@H](OC(=O)CC(=O)NC(C)(C)C)C(C)(C)[C@@H]3CC[C@@]2(C)[C@]2(C)CC[C@H]([C@]3(C)CC[C@H](C(C)(C)OC(=O)C(=O)NC(C)(C)C)O3)[C@@H]12	> 100	> 100
CCOC(=O)CC(=O)O[C@@H]1CC[C@]2(C)[C@H]3CC[C@@H]4[C@@H]([C@]5(C)CC[C@H](C(C)(C)O)O5)CC[C@@]4(C)[C@]3(C)CC[C@H]2C1(C)C	> 100	> 100
CCCCCCCCCNC(=O)CC(=O)O[C@@H]1CC[C@]2(C)[C@H]3C[C@@H](OC(C)=O)[C@@H]4[C@@H]([C@]5(C)CC[C@H](C(C)(C)OC(=O)C(=O)NCCCCCCCCC)O5)CC[C@@]4(C)[C@]3(C)CC[C@H]2C1(C)C	> 100	> 100
CC(=O)O[C@@H]1C[C@@H]2[C@@]3(C)CC[C@@H](OC(=O)CC(=O)Nc4ccccc4)C(C)(C)[C@@H]3CC[C@@]2(C)[C@]2(C)CC[C@H]([C@]3(C)CC[C@H](C(C)(C)O)O3)[C@@H]12	26.2	28.3
CCCCCCCOC(=O)CC(=O)O[C@@H]1CC[C@]2(C)[C@H]3CC[C@@H]4[C@@H]([C@]5(C)CC[C@H](C(C)(C)O)O5)CC[C@@]4(C)[C@]3(C)CC[C@H]2C1(C)C	> 100	> 100
CCCCOC(=O)CC(=O)O[C@@H]1CC[C@]2(C)[C@H]3CC[C@@H]4[C@@H]([C@]5(C)CC[C@H](C(C)(C)O)O5)CC[C@@]4(C)[C@]3(C)CC[C@H]2C1(C)C	> 100	> 100

SMILES	IC50 [1] [µM]	IC50 (KB) [µM]
CCCCCCOC(=O)CC(=O)O[C@@H]1CC[C@]2(C)[C@H]3C[C@@H](OC(C)=O)[C@@H]4[C@@H]([C@]5(C)CC[C@H](C(C)(C)O)O5)CC[C@@]4(C)[C@]3(C)CC[C@H]2C1(C)C	> 100	70.7
CC(C)OC(=O)CC(=O)O[C@@H]1CC[C@]2(C)[C@H]3CC[C@@H]4[C@@H]([C@]5(C)CC[C@H](C(C)(C)O)O5)CC[C@@]4(C)[C@]3(C)CC[C@H]2C1(C)C	> 100	> 100
CC(C)COC(=O)CC(=O)O[C@@H]1CC[C@]2(C)[C@H]3CC[C@@H]4[C@@H]([C@]5(C)CC[C@H](C(C)(C)O)O5)CC[C@@]4(C)[C@]3(C)CC[C@H]2C1(C)C	> 100	97
COc1ccc(OC)c(NC(=O)CC(=O)O[C@@H]2CC[C@]3(C)[C@H]4C[C@@H](OC(C)=O)[C@@H]5[C@@H]([C@]6(C)CC[C@H](C(C)(C)O)O6)CC[C@@]5(C)[C@]4(C)CC[C@H]3C2(C)C)c1	> 100	> 100
CCCCCNC(=O)CC(=O)O[C@@H]1CC[C@]2(C)[C@H]3C[C@@H](OC(C)=O)[C@@H]4[C@@H]([C@]5(C)CC[C@H](C(C)(C)OC(=O)C(=O)NCCCCC)O5)CC[C@@]4(C)[C@]3(C)CC[C@H]2C1(C)C	> 100	> 100
CC(=O)O[C@@H]1C[C@@H]2[C@@]3(C)CC[C@@H](OC(=O)CC(=O)OCC(C)C)C(C)(C)[C@@H]3CC[C@@]2(C)[C@]2(C)CC[C@H]([C@]3(C)CC[C@H](C(C)(C)O)O3)[C@@H]12	> 100	33.3
CCCNC(=O)CC(=O)O[C@@H]1CC[C@]2(C)[C@H]3C[C@@H](OC(C)=O)[C@@H]4[C@@H]([C@]5(C)CC[C@H](C(C)(C)O)O5)CC[C@@]4(C)[C@]3(C)CC[C@H]2C1(C)C	40.8	46.1
CC(=O)O[C@@H]1C[C@@H]2[C@@]3(C)CC[C@@H](OC(=O)CC(=O)OCc4ccccc4)C(C)(C)[C@@H]3CC[C@@]2(C)[C@]2(C)CC[C@H]([C@]3(C)CC[C@H](C(C)(C)O)O3)[C@@H]12	> 100	43.7
CCCCCCCCCNC(=O)CC(=O)O[C@@H]1CC[C@]2(C)[C@H]3C[C@@H](OC(C)=O)[C@@H]4[C@@H]([C@]5(C)CC[C@H](C(C)(C)O)O5)CC[C@@]4(C)[C@]3(C)CC[C@H]2C1(C)C	> 100	42.8
CCCCCOC(=O)CC(=O)O[C@@H]1CC[C@]2(C)[C@H]3CC[C@@H]4[C@@H]([C@]5(C)CC[C@H](C(C)(C)O)O5)CC[C@@]4(C)[C@]3(C)CC[C@H]2C1(C)C	> 100	> 100
COc1cc2c(c(OC)c1OC)-c1ccc(OC)c(=O)cc1[C@@H](NC(C)=O)CC2 [COLCHICINE]	10.9	–
COc1ccc(CCN(C)CCCC(C#N)(c2ccc(OC)c(OC)c2)C(C)C)cc1OC (configuration not stated)	> 100	–
CC(=O)O[C@@H]1C[C@@H]2[C@@]3(C)CC[C@@H](OC(=O)CC(=O)OC(C)(C)C)C(C)(C)[C@@H]3CC[C@@]2(C)[C@]2(C)CC[C@H]([C@]3(C)CC[C@H](C(C)(C)O)O3)[C@@H]12	> 100	31.5
CC(=O)O[C@@H]1C[C@@H]2[C@@]3(C)CC[C@@H](OC(=O)CC(=O)Nc4ccccc4)C(C)(C)[C@@H]3CC[C@@]2(C)[C@]2(C)CC[C@H]([C@]3(C)CC[C@H](C(C)(C)OC(=O)C(=O)Nc4ccccc4)O3)[C@@H]12	> 100	> 100
CCCCCNC(=O)CC(=O)O[C@@H]1CC[C@]2(C)[C@H]3C[C@@H](OC(C)=O)[C@@H]4[C@@H]([C@]5(C)CC[C@H](C(C)(C)O)O5)CC[C@@]4(C)[C@]3(C)CC[C@H]2C1(C)C	38.3	38.3
CCCCCCOC(=O)CC(=O)O[C@@H]1CC[C@]2(C)[C@H]3CC[C@@H]4[C@@H]([C@]5(C)CC[C@H](C(C)(C)O)O5)CC[C@@]4(C)[C@]3(C)CC[C@H]2C1(C)C	> 100	> 100
CCCOC(=O)CC(=O)O[C@@H]1CC[C@]2(C)[C@H]3C[C@@H](OC(C)=O)[C@@H]4[C@@H]([C@]5(C)CC[C@H](C(C)(C)O)O5)CC[C@@]4(C)[C@]3(C)CC[C@H]2C1(C)C	67.8	27.8
CCCCNC(=O)CC(=O)O[C@@H]1CC[C@]2(C)[C@H]3C[C@@H](OC(C)=O)[C@@H]4[C@@H]([C@]5(C)CC[C@H](C(C)(C)O)O5)CC[C@@]4(C)[C@]3(C)CC[C@H]2C1(C)C	24.4	24.9
